Compounds with a hit are over-represented: about 1.8% of the library has one in this group of screens.
PG9 Ab binder: small molecules binding HIV-1 gp120 antibody PG9; TR-FRET gp120-PG9 antibody binding; inhibition, % at 6.7 µM; 360,000 compounds, 0.43% hits; AID 624416; in the data active = inhibition above about 8.5%
TbMetRS inhib: Trypanosoma brucei MetRS inhibition; inhibition, % at 11.9 µM; 360,000 compounds, 0.4% hits; AID 624268; purified T. brucei MetRS, ATP depletion, Kinase-Glo luminescence;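 active = inhibition above a per-plate cutoff of the control wells' mean inhibition plus 3 SD, cut at about 5.5% in these data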
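Material: T. brucei methionyl-tRNA synthetase, purified; reagent: substrates ATP, L-methionine and bulk Escherichia coli tRNA; dosing: 11.9 µM single point; timing: 15 min plus 2 h at 25 °C; detection: luminescence of leftover ATP; evaluation: % inhibition; control set: DMSO-only wells as low control; replicates: singlicate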
NR1D1 modulator: Rev-erb alpha (human) modulation; activity, % at 10 µM; 370,000 compounds, 0.79% hits; P20393; Rev-erbα–FITC-DNA binding, fluorescence polarization, 90 min;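 active = activity above about 14%, limit read from the data; passing the limit was not always enough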
Target sequence (P20393 whole entry, looked up): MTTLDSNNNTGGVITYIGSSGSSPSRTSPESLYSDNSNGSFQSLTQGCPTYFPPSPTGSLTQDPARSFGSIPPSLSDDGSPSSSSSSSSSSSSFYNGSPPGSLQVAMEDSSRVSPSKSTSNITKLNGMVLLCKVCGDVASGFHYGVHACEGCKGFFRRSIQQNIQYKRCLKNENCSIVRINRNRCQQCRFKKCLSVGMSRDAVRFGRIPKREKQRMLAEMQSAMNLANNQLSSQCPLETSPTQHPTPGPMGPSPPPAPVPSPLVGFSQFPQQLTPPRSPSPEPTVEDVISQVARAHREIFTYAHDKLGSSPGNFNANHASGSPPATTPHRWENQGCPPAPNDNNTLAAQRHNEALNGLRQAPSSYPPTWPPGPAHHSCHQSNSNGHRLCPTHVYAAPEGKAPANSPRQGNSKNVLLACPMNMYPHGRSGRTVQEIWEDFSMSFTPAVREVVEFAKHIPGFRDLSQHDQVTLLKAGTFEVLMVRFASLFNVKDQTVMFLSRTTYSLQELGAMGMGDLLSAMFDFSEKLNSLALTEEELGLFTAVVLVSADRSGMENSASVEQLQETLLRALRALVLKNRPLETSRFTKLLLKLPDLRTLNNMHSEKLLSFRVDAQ
Rin1 Abl inh: inhibitors of human Rin1-Abl protein interaction; P00519+Q13671; TR-FRET Rin1/Abl binding, biochemical; inhibition, % at 7.35 µM; 360,000 compounds, 0.4% hits; AID 588664; in the data active = inhibition above about 5%, passing the limit was not always enough
NR1D1 mod conf: confirmation of modulators of human Rev-erb alpha DNA binding | shares compounds with NR1D1 modulator | Rev-erb alpha FITC-DNA binding, fluorescence polarization, 90 min | activation, % at 25 µM | 3,000 compounds, 61% hits;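 active = activation at or above a set limit, or at least 3 SD above the negative control mean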
RORg DNA counter: RORgamma DNA-binding activity, dose-response counter-screen. AID 1259320. shares compounds with NR1D1 modulator. 910 compounds, 8% hits. purified RORgamma protein-FITC-DNA binding, fluorescence polarization. IC50, µM;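 active = Compounds whose fitted half-maximal concentration for disrupting protein-DNA binding is below 10 micromolar; the record names Rev-erb in its text, so the target is in doubt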
Numbers stand for hits; - = inactive; . = no result given.

SMILES	PG9 Ab binder	TbMetRS inhib	NR1D1 modulator	Rin1 Abl inh	NR1D1 mod conf	others
COC(=O)c1cc(C(C)c2c[nH]c3ccccc23)n2ccccc12 (configuration not stated)	.	.	-	.	.
CCN1C(=O)CSC1=NC1C2CC3CC(C2)CC1C3 (configuration not stated)	-	-	42	-	48	RORg DNA counter=-
O=C(Nc1ccc(F)cc1)C(c1cc2ccccc2o1)N1CCN(c2ccncc2)CC1 (configuration not stated)	-	-	-	.	.
Cn1nc(C(=O)NNC(=O)CCc2ccccc2Cl)c2ccccc2c1=O	-	-	-	-	.
C=C(C)[C@H]1CC=C(C(=O)O)CC1	.	.	-	.	.
COc1cc(/C=C2\SC(=S)N(NC(=O)c3ccccc3O)C2=O)ccc1O	-	-	-	-	.
C=C(C)CCOC(=O)C(CC(=O)O)NCc1ccco1 (configuration not stated)	-	-	-	-	.
Cc1ccc2nc(NC(=O)COC(=O)CSc3nc(C)cc(C)n3)sc2c1	-	-	-	-	.
O=C(Nc1ccccc1)C1=C[C@@H](c2ccc(Br)cc2)C[C@@H](OCc2ccc(CO)cc2)O1	-	-	-	-	.
c1ccc(CCNc2nc3ccccc3n3nnnc23)cc1	-	-	49	-	30
COc1ccc(CCn2c(-c3ccc(F)cc3)nc3c(c(=O)c4ccccc4n3C)c2=O)cc1OC	-	-	41	-	-
O=c1c2ccccc2ncn1-c1ccc(Cl)c(Cl)c1	-	-	30	-	37	RORg DNA counter=-
COc1ccc(CN2CCS(=O)(=O)CC2)cc1OC	-	-	-	-	.
CCc1sc2nc(SCC(=O)Nc3cc(C)on3)n(-c3cccc(OC)c3)c(=O)c2c1C	-	-	34.0	-	22.3
Cc1ccc(NC(=S)NC(=O)c2ccccc2)cc1NC(=S)NC(=O)c1ccccc1	-	-	21	-	-
CCCC(=O)Nc1cccc(-c2nc3ccccc3o2)c1	-	-	-	-	.
CN1C(=O)CSC1=NCC12CC3CC(CC(C3)C1)C2	-	-	23.9	-	32.0	RORg DNA counter=-
CSc1ccc(CCNC(=O)c2cc(-c3ccccc3)c(N3CCOCC3)s2)cc1	-	-	67.2	-	51.3	RORg DNA counter=-
O=C(Nc1cccc(C(F)(F)F)c1)c1cccnc1NCCc1ccccc1	-	-	-	-	.
O=c1c2ccccc2c(C=NCc2ccccn2)c(O)n1-c1ccccc1	-	-	69.2	-	19.8
CCOC(=O)c1sc(NC(=S)NC(=O)c2cccc(OC)c2)nc1C	-	-	94	-	38	RORg DNA counter=-
O=C(Nc1cccc(NC(=O)c2ccco2)n1)c1ccco1	-	-	-	-	.
CCCSc1nc(SCC(=O)NCc2ccccc2)c2c3c(sc2n1)COC(C)(CC)C3 (configuration not stated)	-	-	77	-	78	RORg DNA counter=-
Cc1cc(C)c(C(N)=O)c(SCC(=O)c2cc(C)n(-c3cc(C)on3)c2C)n1	-	-	-	-	.
C[C@H]1[C@@H](NC(=O)C2CCC2)CC[C@@]23CCCN2C(=O)CCC[C@@H]13	.	.	-	.	.
SMILES	PG9 Ab binder	TbMetRS inhib	NR1D1 modulator	Rin1 Abl inh	NR1D1 mod conf	others
Cc1cc(OCC(=O)Nc2ccccn2)c2c(C)c(C)c(=O)oc2c1	-	-	33	-	-
COc1ccc(-n2c(SCC(=O)Nc3ccc(Oc4ccccc4)cc3)nnc2-c2ccccc2)cc1	.	.	-	.	.
CCOC(Cn1c(SCc2cc(C(C)=O)ccc2OC)nc2ccccc2c1=O)OCC	-	-	34.0	-	34.4	RORg DNA counter=-
N#Cc1cc2c(nc1SCc1ccccc1)CCC2	-	-	45	-	25
COc1cc(C=O)ccc1OCc1ccncc1	-	-	-	-	.
Cc1ccc(-n2c(SCC(=O)Nc3cccc(S(=O)(=O)NC4=NCCCCC4)c3)nc3ccccc3c2=O)cc1	-	-	79.8	-	42.4	RORg DNA counter=-
CCCCCCSc1ccc(-c2nc3ccc(Cl)cn3c2NC2CCCCC2)cc1	-	-	23	-	22
COc1cc(OC)cc(C(=O)NC(=S)Nc2ccc3[nH]c(=O)[nH]c3c2)c1	-	-	-	-	.
COc1cccc(CO[C@H]2C=C[C@@H](c3ccccc3)O[C@@H]2COC(C)=O)c1	.	.	-	.	.
COc1ccc2[nH]c3nc(SCC(=O)NNC(=O)c4ccc(OC)c(OC)c4)nnc3c2c1	-	-	-	-	.
O=C(Nc1ccc(Cl)cn1)c1ccccc1F	-	-	-	-	.
C[C@H]1[C@H](N(Cc2ccccc2)Cc2ccccc2)CC[C@@]23CCCN2C(=O)CCC[C@@H]13	.	.	-	.	.
CCCCCCc1nc2nc(Cl)c(Cl)nc2[nH]1	-	-	21.7	-	-
Cc1occc1C(=O)N/N=C/c1c(O)ccc2ccccc12	-	-	24.6	-	25.5
O=C(c1cc2cc(Cl)ccc2[nH]1)N1CCc2ccccc2C1	-	-	59.8	-	-
COc1ccc2cc(/C=N/NC(=O)c3c(Cl)cnn3C)c(Cl)nc2c1	-	-	23.8	-	-
Cc1ccc2nc(-c3ccc(NC(=O)CNC4CC4)cc3)sc2c1	-	-	-	-	.
CCCc1nc2sc3c(=O)n(N)cnc3c2c2c1CCCC2	-	-	37.2	-	-
COc1ccc(CCNc2nc3ccccc3n3nnnc23)cc1OC	-	-	30	-	22
CC(/C=C/c1ccccc1F)=N\NC(=O)c1cccc(F)c1	-	-	17	-	-
COc1ccc(CNC(=O)Cn2nc(-c3ccc4c(c3)OCCO4)ccc2=O)cc1	-	-	-	-	.
C/C=C(/C)C(=O)O[C@@H]1[C@H](OC(C)=O)[C@@]2(CO)C(CC1(C)C)C1=CCC3[C@@]4(C)CC[C@H](O[C@@H]5O[C@H](C(=O)O)[C@@H](O[C@@H]6O[C@H](CO)[C@@H](O)[C@H](O)[C@H]6O)[C@H](O)[C@H]5O[C@@H]5O[C@H](CO)[C@@H](O)[C@H](O)[C@H]5O)[C@](C)(CO)C4CC[C@@]3(C)[C@]1(C)C[C@H]2O (some centres not stated)	.	.	-	.	.
O=C(Nc1ccccc1F)c1csc(COCCO)n1	-	-	-	-	.
COc1ccc(OCC(=O)Nc2ccc(N3CCN(Cc4ccccc4F)CC3)cc2)cc1	-	-	-	-	.
CCN(CC(=O)Nc1ccc(NC(C)=O)cc1)C(=O)/C=C/c1c(C)nn(-c2ccc(F)cc2)c1C	-	-	-	-	.
SMILES	PG9 Ab binder	TbMetRS inhib	NR1D1 modulator	Rin1 Abl inh	NR1D1 mod conf	others
COc1cc(C(=O)OCc2cc3ccccc3[nH]c2=O)cc(OC)c1OC	-	-	45	-	30
CCOC(=O)c1[nH]c2ccc(OC)cc2c1NC(=S)N1CCN(c2ccccn2)CC1	-	-	-	-	.
Cc1nc2ccc(C(=O)OCc3nnc(-c4ccc(Br)cc4)o3)cc2nc1C	-	-	22.7	-	18.8
O=C(Cn1c(=O)c(=O)n(Cc2ccccc2)c2ccc(Cl)cc21)Nc1ccc(F)cc1F	-	-	28.6	-	-
Cc1ccc(-c2csc3ncnc(N4CCN(S(=O)(=O)c5cccs5)CC4)c23)cc1	.	-	.	-	.
O=C1CN(C(=O)CNCc2ccc(Cl)cc2)c2ccccc2N1	-	-	-	-	.
CCC[C@H]1[C@@H](NC(=O)c2ccc(OC)cc2)CC[C@@]23CCCN2C(=O)CCC[C@@H]13	.	.	-	.	.
